The source made the active and inactive calls. The rule behind the calls is not given here.
Legend:
MCF7 [1] = assay: Antiproliferative activity against human MCF7 cells by SRB method; assay type: functional, cell-based
MCF7 [2] = assay: Cell cycle arrest in human MCF7 cells assessed as accumulation at S phase at 1 uM after 24 hrs by flow cytometry; assay type: functional
How it was run: (§1)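 MCF-7 cells in 6-well plates, exposed to compound for 24 h at 37 °C, then pulse-labelled with 10 µM bromodeoxyuridine for 30 min. Cells trypsinized, fixed in 80% methanol at -20 °C, acid-denatured and permeabilized, stained with anti-BrdU-FITC, counterstained with propidium iodide and run on flow cytometry. S-phase percentage taken from the propidium iodide histogram.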

HCT-116 = assay: Antiproliferative activity against human HCT116 cells by SRB method; assay type: functional, cell-based
[3] = biological target: Cyclin-dependent kinase 1/cyclin B1 (Homo sapiens, UniProt P06493); assay: Inhibition of CDK1/Cyclin B1 expressed in Sf9 cells-baculovirus system assessed as retinoblastoma susceptibility gene product phosphorylation
Cyclin-dependent kinase 1/cyclin B1, sequence (P06493 whole entry): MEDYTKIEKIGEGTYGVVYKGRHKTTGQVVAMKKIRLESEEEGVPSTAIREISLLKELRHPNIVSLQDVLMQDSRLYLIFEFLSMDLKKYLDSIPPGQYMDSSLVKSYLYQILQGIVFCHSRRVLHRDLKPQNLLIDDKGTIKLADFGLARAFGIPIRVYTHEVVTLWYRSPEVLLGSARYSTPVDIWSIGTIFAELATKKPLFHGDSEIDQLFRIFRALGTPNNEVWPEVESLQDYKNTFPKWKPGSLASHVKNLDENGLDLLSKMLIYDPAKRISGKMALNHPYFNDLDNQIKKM
Cyclin-dependent kinase 1/cyclin B1, sequence (P14635 whole entry, further chain): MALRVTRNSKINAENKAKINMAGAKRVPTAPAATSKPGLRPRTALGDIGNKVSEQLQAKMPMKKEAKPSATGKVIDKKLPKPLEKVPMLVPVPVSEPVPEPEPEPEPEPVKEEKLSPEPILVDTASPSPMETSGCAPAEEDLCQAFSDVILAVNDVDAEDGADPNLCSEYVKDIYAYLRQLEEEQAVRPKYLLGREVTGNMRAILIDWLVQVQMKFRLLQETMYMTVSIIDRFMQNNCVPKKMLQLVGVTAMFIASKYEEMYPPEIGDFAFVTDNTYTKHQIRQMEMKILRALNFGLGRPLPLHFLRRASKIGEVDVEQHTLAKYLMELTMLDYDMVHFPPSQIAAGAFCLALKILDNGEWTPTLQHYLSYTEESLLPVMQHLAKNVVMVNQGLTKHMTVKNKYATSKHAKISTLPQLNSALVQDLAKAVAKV

MCF7 [4] = assay: Increase in cyclin E level in human MCF7 cells at >2 uM after 24 hrs by immunoblot analysis; assay type: functional
How it was run: (§2)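 MCF-7 cells incubated with or without compound for 24 h at 37 °C. Lysates made in Tris/NaCl/EDTA/NP-40/deoxycholate buffer containing PMSF, DTT, NaF and vanadate. 10-20 µg protein run on 8 or 10% SDS-PAGE and blotted to nitrocellulose. Probed with antibodies to each regulatory protein; actin antibody served as loading control.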

MCF7 [5] = assay: Decrease in p27 level in human MCF7 cells at 7.5 uM after 24 hrs by immunoblot analysis; assay type: functional; set-up: scale not given: the % may be the effect or the level left; how it was run: as §2
[6] = biological target: Cyclin-dependent kinase 4/cyclin D1 (Homo sapiens, UniProt P11802); assay: Inhibition of CDK4/cyclin D1 expressed in Sf9 cells-baculovirus system assessed as retinoblastoma susceptibility gene product phosphorylation
Cyclin-dependent kinase 4/cyclin D1, sequence (P11802 whole entry): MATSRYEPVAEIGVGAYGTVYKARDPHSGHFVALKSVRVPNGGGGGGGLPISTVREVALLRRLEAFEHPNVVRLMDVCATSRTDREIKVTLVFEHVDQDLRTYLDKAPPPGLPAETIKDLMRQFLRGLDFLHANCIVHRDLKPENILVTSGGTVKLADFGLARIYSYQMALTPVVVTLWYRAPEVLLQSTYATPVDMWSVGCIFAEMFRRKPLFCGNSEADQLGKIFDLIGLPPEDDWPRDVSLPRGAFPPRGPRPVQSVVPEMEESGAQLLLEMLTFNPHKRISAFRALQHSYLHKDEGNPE
Cyclin-dependent kinase 4/cyclin D1, sequence (P24385 whole entry, further chain): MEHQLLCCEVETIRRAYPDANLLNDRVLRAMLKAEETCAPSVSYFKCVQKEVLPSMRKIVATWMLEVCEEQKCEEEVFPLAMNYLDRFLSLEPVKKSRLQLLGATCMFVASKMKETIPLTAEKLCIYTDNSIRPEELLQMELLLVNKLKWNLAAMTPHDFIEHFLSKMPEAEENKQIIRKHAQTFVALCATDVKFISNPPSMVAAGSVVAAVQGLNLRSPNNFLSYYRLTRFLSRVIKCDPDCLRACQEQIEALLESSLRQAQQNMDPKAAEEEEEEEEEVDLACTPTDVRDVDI

[7] = biological target: T1, Retinoblastoma-associated protein (Homo sapiens) (UniProt P06400); assay: Inhibition of retinoblastoma susceptibility gene product phosphorylation in human MCF7 cells after 24 hrs; assay type: cell-based
T1 sequence (whole entry): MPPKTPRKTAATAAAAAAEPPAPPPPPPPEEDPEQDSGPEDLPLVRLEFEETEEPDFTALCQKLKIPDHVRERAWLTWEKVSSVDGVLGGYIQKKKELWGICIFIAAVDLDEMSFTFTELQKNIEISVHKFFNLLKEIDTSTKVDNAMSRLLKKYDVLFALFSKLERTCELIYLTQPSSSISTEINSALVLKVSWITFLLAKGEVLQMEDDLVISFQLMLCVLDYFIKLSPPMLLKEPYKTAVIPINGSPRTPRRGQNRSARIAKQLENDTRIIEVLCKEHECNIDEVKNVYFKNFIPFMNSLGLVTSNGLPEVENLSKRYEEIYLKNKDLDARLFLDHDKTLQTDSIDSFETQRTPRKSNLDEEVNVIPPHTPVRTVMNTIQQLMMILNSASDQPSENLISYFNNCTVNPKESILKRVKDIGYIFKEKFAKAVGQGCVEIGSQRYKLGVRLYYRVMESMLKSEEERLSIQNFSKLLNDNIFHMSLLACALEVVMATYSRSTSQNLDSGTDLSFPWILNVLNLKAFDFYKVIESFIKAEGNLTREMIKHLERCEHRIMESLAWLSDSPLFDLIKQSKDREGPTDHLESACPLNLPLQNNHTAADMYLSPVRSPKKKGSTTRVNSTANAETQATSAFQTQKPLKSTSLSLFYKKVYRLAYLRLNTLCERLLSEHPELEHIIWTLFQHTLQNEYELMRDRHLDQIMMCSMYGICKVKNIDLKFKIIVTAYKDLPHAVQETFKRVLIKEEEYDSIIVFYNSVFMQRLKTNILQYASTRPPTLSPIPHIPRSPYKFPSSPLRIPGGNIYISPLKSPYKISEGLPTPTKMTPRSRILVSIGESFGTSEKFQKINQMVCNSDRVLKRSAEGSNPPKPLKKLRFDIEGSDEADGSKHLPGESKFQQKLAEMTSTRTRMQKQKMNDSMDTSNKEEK
How it was run: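 MCF-7 cells exposed to compound for 24 h at 37 °C. Extracts separated by SDS-PAGE and immunoblotted with Rb antibody, with the phosphorylated pRB band followed. Also checked with an antibody specific for phospho-Ser807/811 pRB.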

MCF7 [8] = assay: Cell cycle arrest in human MCF7 cells assessed as accumulation at S phase at 3 uM after 24 hrs by flow cytometry; assay type: functional; how it was run: as §1
MCF7 [9] = assay: Decrease in cyclin D1 level in human MCF7 cells at 7.5 to 10 uM after 24 hrs by immunoblot analysis; assay type: functional; set-up: scale not given: the % may be the effect or the level left; how it was run: as §2
MCF7 [10] = assay: Decrease in CDK4 level in human MCF7 cells at 7.5 to 10 uM after 24 hrs by immunoblot analysis; assay type: functional; set-up: scale not given: the % may be the effect or the level left; how it was run: as §2
MCF7 [11] = assay: Decrease in cyclin B level in human MCF7 cells at 4 uM after 24 hrs by immunoblot analysis; assay type: functional; set-up: scale not given: the % may be the effect or the level left; how it was run: as §2
MCF7 [12] = assay: Cell cycle arrest in human MCF7 cells assessed as accumulation at S phase at 0.1 uM after 24 hrs by flow cytometry; assay type: functional; how it was run: as §1
MCF7 [13] = assay: Cell cycle arrest in human MCF7 cells assessed as accumulation at S phase at 0.3 uM after 24 hrs by flow cytometry; assay type: functional; how it was run: as §1
[14] = biological target: Cyclin-dependent kinase 2 (Homo sapiens, UniProt P24941); assay: Inhibition of CDK2/cyclin E expressed in Sf9 cells-baculovirus system assessed as retinoblastoma susceptibility gene product phosphorylation
MCF7 [15] = assay: Cell cycle arrest in human MCF7 cells assessed as accumulation at G1 phase after 24 hrs by flow cytometry; assay type: functional, cell-based; how it was run: as §1
MCF7 [16] = assay: Decrease in CDK2 level in human MCF7 cells at 7.5 uM after 24 hrs by immunoblot analysis; assay type: functional; set-up: scale not given: the % may be the effect or the level left; how it was run: as §2
MCF7 [17] = assay: Decrease in CDK1 level in human MCF7 cells at 7.5 uM after 24 hrs by immunoblot analysis; assay type: functional; set-up: scale not given: the % may be the effect or the level left; how it was run: as §2

| Structure (SMILES) | IC50 (MCF7 [1]) | Activity (MCF7 [2]) | IC50 (HCT-116) | IC50 [3] | Activity (MCF7 [4]) | Activity (MCF7 [5]) | IC50 [6] | Activity [7] | Activity (MCF7 [8]) | Activity (MCF7 [9]) | Activity (MCF7 [10]) | Activity (MCF7 [11]) | Activity (MCF7 [12]) | Activity (MCF7 [13]) | IC50 [14] | Activity (MCF7 [15]) | Activity (MCF7 [16]) | Activity (MCF7 [17]) |
| --- | --- | --- | --- | --- | --- | --- | --- | --- | --- | --- | --- | --- | --- | --- | --- | --- | --- | --- |
| O=C1NC(=O)c2ccc(Br)cc2/C1=C/Nc1ccc(CN2CCCCC2)cc1 | 3.1 µM | 10% | 5 µM | > 50 µM | 5% | 45% | 1.1 µM | Dose-dependent effect | 2% | 85% | 60% | 60% | 35% | 34% | > 50 µM | Active | 55% | 40% |
| CN1CCN(c2ccc(N/C=C3\C(=O)NC(=O)c4ccc(Br)cc43)cc2)CC1 | 3 µM | 16% | 3.1 µM | > 50 µM | – | – | – | Dose-dependent effect | 3% | – | – | – | 37% | 32% | – | Active | – | – |

From ChEMBL document CHEMBL1150411, “4-(Phenylaminomethylene)isoquinoline-1,3(2H,4H)-diones as potent and selective inhibitors of the cyclin-dependent kinase 4 (CDK4)” (J Med Chem, 2008)
